In ChEMBL document CHEMBL1275392, “Assessment of chemoselective neoglycosylation methods using chlorambucil as a model” (2010):

Tests used:
SK-OV-3 = assay: Growth inhibition of human SKOV3 cells after 7 days by celltiter-glo assay; assay type: functional; conditions: SK-OV-3, 168 h
A549 = assay: Growth inhibition of human A549 cells expressing p53 after 7 days by celltiter-glo assay; assay type: functional; conditions: A549, 168 h
SF-268 = assay: Growth inhibition of human SF268 cells after 7 days by celltiter-glo assay; assay type: functional; conditions: SF-268, 168 h
NCI-H460 = assay: Growth inhibition of human NCI-H460 cells after 7 days by celltiter-glo assay; assay type: functional; conditions: NCI-H460, 168 h
MCF7 = assay: Growth inhibition of human MCF7 cells after 7 days by celltiter-glo assay; assay type: functional; conditions: MCF7, 168 h
[1] = Growth inhibition of human p53 deficient H1299 cells after 7 days by celltiter-glo assay; assay type: functional; conditions: NCI-H1299, 168 h
Procedure, shortened: (§1)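 Cells seeded at 500 per well in 384-well plates. Compounds came from 30 mM DMSO stocks, serially diluted and tested in quadruplicate. Incubation was 7 d at 37 °C under 5% CO2. Calcein AM (10 μM) and EthD-1 were added, followed by a fluorescence read. CellTiter-Glo lysis was then done for 10 min at room temperature, with a luminescence read. GI50 came from curve fitting.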

HCT-15 = assay: Growth inhibition of human HCT15 cells after 7 days by celltiter-glo assay; assay type: functional; conditions: HCT-15, 168 h
HT-29 = assay: Growth inhibition of human HT-29 cells after 7 days by celltiter-glo assay; assay type: functional; conditions: HT-29, 168 h
DU-145 = assay: Growth inhibition of human DU145 cells after 7 days by celltiter-glo assay; assay type: functional; conditions: DU-145, 168 h
[2] = Growth inhibition of human p53 deficient Hep3B cells after 7 days by celltiter-glo assay; assay type: functional, Hep 3B2; conditions: 168 h; procedure, shortened: as §1

SMILES | GI50 (SK-OV-3) | GI50 (A549) | GI50 (SF-268) | GI50 (NCI-H460) | GI50 (MCF7) | GI50 [1] | GI50 (HCT-15) | GI50 (HT-29) | GI50 (DU-145) | GI50 [2]
CON(CCCc1ccc(N(CCCl)CCCl)cc1)C1O[C@H](C)[C@H](O)[C@H](O)[C@H]1O (stereo not given in full) | 1.7 µM | 9.6 µM | 1.7 µM | 5.9 µM | 3 µM | 3.5 µM | 0.82 µM | 6.7 µM | 4.1 µM | 2.6 µM
CON(CCCc1ccc(N(CCCl)CCCl)cc1)[C@@H]1O[C@H](CO)[C@@H](O)[C@H](O)[C@H]1O | 3 µM | 4.5 µM | 1.8 µM | 12.3 µM | 1.5 µM | 1.4 µM | 2.8 µM | 2.9 µM | 5.5 µM | 3.4 µM
CON(CCCc1ccc(N(CCCl)CCCl)cc1)C1O[C@H](CO)[C@@H](O[C@@H]2O[C@H](CO)[C@H](O)[C@H](O)[C@H]2O)[C@H](O)[C@@H]1O (stereo not given in full) | 35 µM | 56 µM | 19.1 µM | 57.7 µM | 26 µM | 24 µM | 31 µM | 34 µM | 43 µM | 38 µM
CON(CCCc1ccc(N(CCCl)CCCl)cc1)C1O[C@H](CO)[C@@H](O[C@@H]2O[C@H](CO)[C@@H](O)[C@H](O)[C@H]2O)[C@H](O)[C@H]1O (stereo not given in full) | 1.8 µM | 1.6 µM | 1.5 µM | 3.8 µM | 1.7 µM | 1.8 µM | 2.3 µM | 1.9 µM | 1.8 µM | 1.2 µM
CON(CCCc1ccc(N(CCCl)CCCl)cc1)[C@@H]1O[C@H](COCc2ccccc2)[C@@H](OCc2ccccc2)[C@H]1OCc1ccccc1 | > 100 µM | > 100 µM | > 100 µM | > 100 µM | > 100 µM | 82 µM | > 100 µM | > 100 µM | > 100 µM | > 100 µM
CON(CCCc1ccc(N(CCCl)CCCl)cc1)[C@@H]1O[C@H](C(=O)O)[C@@H](O)[C@H](O)[C@H]1O | 3.1 µM | 5.5 µM | 1.6 µM | 9.1 µM | 6 µM | 0.99 µM | 1.03 µM | 3.2 µM | 3.9 µM | 4.9 µM
CON(CCCc1ccc(N(CCCl)CCCl)cc1)[C@@H]1O[C@H](CO)[C@@H](O)[C@H](F)[C@H]1O | 2.2 µM | 3 µM | 2.2 µM | 7.1 µM | 7 µM | 1.3 µM | 1.2 µM | 2.6 µM | 4.1 µM | 3.2 µM
CON(CCCc1ccc(N(CCCl)CCCl)cc1)C1OC[C@H](O)[C@H](O)[C@@H]1O (stereo not given in full) | 2 µM | 2.4 µM | 2.1 µM | 5.7 µM | 0.97 µM | 3.3 µM | 2.1 µM | 2.2 µM | 3.7 µM | 2.4 µM
CON(CCCc1ccc(N(CCCl)CCCl)cc1)C1O[C@@H](CO)[C@H](O)[C@H](O)[C@H]1O (stereo not given in full) | 2.5 µM | 3.1 µM | 2.3 µM | 7.9 µM | 7.9 µM | 1.3 µM | 1.4 µM | 2.1 µM | 4.1 µM | 2 µM
CON(CCCc1ccc(N(CCCl)CCCl)cc1)[C@@H]1OC[C@@H](O)[C@H](O)[C@H]1O | 2.2 µM | 2.3 µM | 1.4 µM | 4.5 µM | 0.91 µM | 0.83 µM | 0.9 µM | 1.6 µM | 2.3 µM | 1.5 µM
CON(CCCc1ccc(N(CCCl)CCCl)cc1)[C@H]1C[C@@H](O)[C@H](O)[C@@H](CO)O1 | 1.12 µM | 3.1 µM | 2.5 µM | 5.4 µM | 5.4 µM | 0.58 µM | 0.7 µM | 1.2 µM | 4.3 µM | 3.7 µM
CON(CCCc1ccc(N(CCCl)CCCl)cc1)C1O[C@@H](C)[C@H](OC(C)=O)[C@@H](OC(C)=O)[C@H]1OC(C)=O (stereo not given in full) | 3.9 µM | 3.5 µM | 3 µM | 7.8 µM | 3.2 µM | 5 µM | 3.7 µM | 4.3 µM | 4.5 µM | 4.6 µM
CON(CCCc1ccc(N(CCCl)CCCl)cc1)C1O[C@@H](C)[C@@H](OCc2ccccc2)[C@@H](OCc2ccccc2)[C@@H]1OCc1ccccc1 (stereo not given in full) | 7.2 µM | 6.4 µM | 5.7 µM | 15.8 µM | 4 µM | 3.3 µM | 4.6 µM | 7.5 µM | 10 µM | 9.5 µM
CON(CCCc1ccc(N(CCCl)CCCl)cc1)[C@H]1O[C@@H](CO)[C@H](O)[C@@H](O)[C@@H]1O | 4.5 µM | 6.8 µM | 2.2 µM | 14.3 µM | 1.8 µM | 1.6 µM | 2.8 µM | 4.6 µM | 7 µM | 5 µM
O=C(O)CCCc1ccc(N(CCCl)CCCl)cc1 [CHLORAMBUCIL] | 5.5 µM | 6.1 µM | 5.4 µM | 11 µM | 8.2 µM | 4.9 µM | 8.1 µM | 5 µM | 9.4 µM | 5.1 µM
CON(CCCc1ccc(N(CCCl)CCCl)cc1)C1OC[C@H](O)[C@H]1O (stereo not given in full) | 2.1 µM | 2 µM | 1.3 µM | 1.9 µM | 0.87 µM | 0.72 µM | 0.82 µM | 1.2 µM | 2.1 µM | 1.4 µM
[O-]/[N+](=C\[C@@H](O)[C@H](O)CO)CCCc1ccc(N(CCCl)CCCl)cc1 | 2.6 µM | 3 µM | 1.2 µM | 3.8 µM | 2 µM | 1.07 µM | 2.5 µM | 3.2 µM | 3.6 µM | 1.7 µM
CON(CCCc1ccc(N(CCCl)CCCl)cc1)[C@H]1C[C@@H](O)[C@H](O)[C@@H](C)O1 | 3.2 µM | 3.1 µM | 2.3 µM | 5.7 µM | 3.1 µM | 4.8 µM | 2.5 µM | 3.2 µM | 5.5 µM | 3.8 µM
CON(CCCc1ccc(N(CCCl)CCCl)cc1)C1OC[C@@H](O)[C@@H](O)[C@H]1O (stereo not given in full) | 2 µM | 2.8 µM | 1.9 µM | 5.9 µM | 1.1 µM | 3.6 µM | 1.8 µM | 2.3 µM | 3.8 µM | 2.4 µM
